As a reminder, the IC50 is the concentration that gives 50% inhibition. Read a low IC50 as higher potency.

*1 amine or outer side, *2 acyl side, *3 side chain or, on linkers, in order; H or OH if unused. Where a SMILES comes first, the peptide text is derived from it. [ ]: non-standard residue; d: D form. The star is where a group is joined. X1 = O=C(Cc1ccc(N[*:1])cc1)[*:2]; NH(2-Me-phenyl) = Cc1ccccc1N*; PhAc = O=C(Cc1ccccc1)*; CO = O=C([*:1])[*:2]; Ahx = NCCCCCC(=O)O Where only a bound is given, the exact number is not on record here.

For 15 compounds, IC50 results are on record in ChEMBL document CHEMBL1132287, “Selective, tight-binding inhibitors of integrin alpha4beta1 that inhibit allergic airway responses” (J Med Chem, 1999).

Assay [1] deals with T1, Integrin alpha-4/beta-1 (Homo sapiens, UniProt P05556+P13612). The experiment in a line: Inhibition of integrin alpha4-beta1 binding to VCAM-Ig. It is filed as protein-complex assay.
For assay [2], the target named is T1, Integrin alpha-4/beta-1. The experiment in a line: Inhibition of integrin alpha4-beta1 adhesion to Jurkat cells. The class given is cell-based. The method in brief: (§1)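 BCECF-AM-labeled Jurkat cells (20 min, 37 °C) incubated 30 min with serial inhibitor dilutions or vehicle plus 1 mM MnCl2 in wells coated overnight at 4 °C with 1 ug/mL CS-1–BSA conjugate; after washing, bound cells read by fluorescence at 530 nm.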

A short description of assay [3]: Inhibition of integrin alpha6-beta1 adhesion using K562 cells expressing alpha-6. It is filed as cell-based, Homo sapiens. The method in brief:
(§2)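 BCECF-AM-labeled cells incubated 30 min at room temperature with inhibitor (1 nM–100 uM serial dilutions) or vehicle plus 1 mM MnCl2 in wells coated overnight at 4 °C with ligand; bound cells read at 530 nm. alpha4beta7: JY cells on CS-1–BSA 1 ug/mL; alpha5beta1: K562 on human 120 kD fibronectin fragment 5 ug/mL; alpha6beta1: alpha6-K562 on mouse laminin 20 ug/mL. IC50 from inhibition curves.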

Assay [4] can be described thus: Inhibition of integrin alpha1-beta1 adhesion using K562 cells expressing alpha-1. The class given is cell-based, Homo sapiens.
The next assay deals with T2, Integrin alpha-4/beta-7 (Homo sapiens, UniProt P13612+P26010).
T2 sequence (P13612 whole entry): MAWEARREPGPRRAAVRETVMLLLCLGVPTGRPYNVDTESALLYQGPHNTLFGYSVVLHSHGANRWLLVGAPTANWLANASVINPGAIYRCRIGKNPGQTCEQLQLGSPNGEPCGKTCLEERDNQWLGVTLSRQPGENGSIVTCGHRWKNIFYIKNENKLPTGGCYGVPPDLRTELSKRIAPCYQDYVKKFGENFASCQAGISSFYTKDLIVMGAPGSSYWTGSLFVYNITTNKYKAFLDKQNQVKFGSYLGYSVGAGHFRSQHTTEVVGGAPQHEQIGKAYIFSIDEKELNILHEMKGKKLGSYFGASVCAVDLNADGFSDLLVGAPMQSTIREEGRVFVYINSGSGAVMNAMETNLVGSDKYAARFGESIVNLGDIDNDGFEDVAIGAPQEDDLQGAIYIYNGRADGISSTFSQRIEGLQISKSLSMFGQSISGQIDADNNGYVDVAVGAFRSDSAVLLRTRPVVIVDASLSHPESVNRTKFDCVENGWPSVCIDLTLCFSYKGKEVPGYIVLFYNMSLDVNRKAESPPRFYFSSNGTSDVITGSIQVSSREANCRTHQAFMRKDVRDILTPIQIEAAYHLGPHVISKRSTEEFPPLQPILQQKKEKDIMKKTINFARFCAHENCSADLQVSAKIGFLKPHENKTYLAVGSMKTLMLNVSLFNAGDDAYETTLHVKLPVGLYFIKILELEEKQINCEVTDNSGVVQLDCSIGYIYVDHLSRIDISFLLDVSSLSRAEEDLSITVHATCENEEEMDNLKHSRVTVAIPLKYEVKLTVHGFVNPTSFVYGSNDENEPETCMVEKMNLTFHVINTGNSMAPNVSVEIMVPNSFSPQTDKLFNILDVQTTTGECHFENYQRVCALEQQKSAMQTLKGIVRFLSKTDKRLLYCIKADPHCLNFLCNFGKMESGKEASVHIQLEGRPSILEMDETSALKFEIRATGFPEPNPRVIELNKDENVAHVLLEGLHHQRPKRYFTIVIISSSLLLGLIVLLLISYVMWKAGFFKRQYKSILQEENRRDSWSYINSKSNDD
T2 sequence (P26010 whole entry): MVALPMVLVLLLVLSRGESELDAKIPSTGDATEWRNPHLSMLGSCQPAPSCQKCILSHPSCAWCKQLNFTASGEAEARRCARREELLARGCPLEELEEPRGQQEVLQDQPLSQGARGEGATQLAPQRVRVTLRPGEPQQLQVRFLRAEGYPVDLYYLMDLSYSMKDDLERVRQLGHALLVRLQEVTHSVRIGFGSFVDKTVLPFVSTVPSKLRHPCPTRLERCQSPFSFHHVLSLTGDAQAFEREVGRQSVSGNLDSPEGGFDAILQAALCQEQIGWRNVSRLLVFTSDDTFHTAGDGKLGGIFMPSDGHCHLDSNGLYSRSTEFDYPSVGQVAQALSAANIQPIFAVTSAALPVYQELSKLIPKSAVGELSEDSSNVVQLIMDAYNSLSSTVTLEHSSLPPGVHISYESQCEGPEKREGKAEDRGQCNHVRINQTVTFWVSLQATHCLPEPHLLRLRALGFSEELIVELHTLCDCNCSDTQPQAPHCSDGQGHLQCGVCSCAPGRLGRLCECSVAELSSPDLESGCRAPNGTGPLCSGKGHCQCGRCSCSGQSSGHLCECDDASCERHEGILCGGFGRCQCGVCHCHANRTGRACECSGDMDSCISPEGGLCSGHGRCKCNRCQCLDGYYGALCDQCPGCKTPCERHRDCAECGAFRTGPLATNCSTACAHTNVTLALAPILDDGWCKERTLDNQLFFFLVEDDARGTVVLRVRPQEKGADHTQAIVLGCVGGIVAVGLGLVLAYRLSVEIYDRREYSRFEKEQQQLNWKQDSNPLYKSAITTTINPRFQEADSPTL
The experiment in a line: Inhibition of integrin alpha4-beta7 adhesion to JY cells. The class given is cell-based. The method in brief:
as §2

For assay [5], the target named is Integrin alpha-IIb/beta-3 (Homo sapiens, UniProt P05106+P08514). As to the kind of experiment: Inhibition of integrin alphaIIb-beta3 adhesion to human citreated platelets.
Assay [6] deals with Intercellular adhesion molecule (ICAM-1), Integrin alpha-L/beta-2 (Homo sapiens, UniProt P05107+P05362+P20701). The experiment in a line: Inhibition of ICAM-1 transfected CHO cell adhesion to integrin alphaL-beta2 of human JY cells. The class given is cell-based.
For the next assay, the target named is Integrin alpha-5/beta-1 (Homo sapiens, UniProt P05556+P08648). The experiment in a line: Inhibition of integrin alpha5-beta1 adhesion to K562 cells. The class given is cell-based. The method in brief: as §2
In assay [7] the target is T1, Integrin alpha-4/beta-1. As to the kind of experiment: Inhibition of VCAM-Ig binding to integrin alpha4-beta1 of Jurkat cells. The class given is cell-based.
Assay [8] deals with T1, Integrin alpha-4/beta-1. The experiment in a line: Inhibition of integrin alpha4-beta1 adhesion to Jurkat cells (No inhibition). The class given is cell-based. The method in brief:
as §1

Assay [9] addresses Integrin alpha1/beta1 (Homo sapiens). The experiment in a line: Inhibition of integrin alpha1-beta1 adhesion using K562 cells expressing alpha-1.

Integrin alpha-IIb/beta-3, sequence (P05106 27-788 limits assumed): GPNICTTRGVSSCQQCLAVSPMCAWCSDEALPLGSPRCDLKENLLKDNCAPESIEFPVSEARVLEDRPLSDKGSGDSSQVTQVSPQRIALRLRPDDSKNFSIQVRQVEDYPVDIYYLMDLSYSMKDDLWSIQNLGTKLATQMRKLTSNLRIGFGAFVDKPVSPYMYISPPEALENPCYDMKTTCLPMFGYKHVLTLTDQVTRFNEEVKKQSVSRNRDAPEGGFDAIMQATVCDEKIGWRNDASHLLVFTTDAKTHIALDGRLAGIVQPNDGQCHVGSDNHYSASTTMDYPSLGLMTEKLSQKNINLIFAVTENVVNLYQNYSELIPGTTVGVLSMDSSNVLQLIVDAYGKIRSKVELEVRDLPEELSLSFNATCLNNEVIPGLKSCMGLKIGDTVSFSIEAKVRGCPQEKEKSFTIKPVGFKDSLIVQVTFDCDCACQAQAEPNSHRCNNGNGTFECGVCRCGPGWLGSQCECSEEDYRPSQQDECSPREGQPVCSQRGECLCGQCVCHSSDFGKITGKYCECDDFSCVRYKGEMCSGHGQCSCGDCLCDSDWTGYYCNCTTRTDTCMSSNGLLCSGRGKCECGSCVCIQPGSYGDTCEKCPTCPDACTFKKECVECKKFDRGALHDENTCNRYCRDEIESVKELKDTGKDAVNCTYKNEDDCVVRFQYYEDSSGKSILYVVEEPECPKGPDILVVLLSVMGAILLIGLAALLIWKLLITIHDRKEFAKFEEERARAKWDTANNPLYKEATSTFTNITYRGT
Integrin alpha-IIb/beta-3, sequence (P08514 32-887 limits assumed): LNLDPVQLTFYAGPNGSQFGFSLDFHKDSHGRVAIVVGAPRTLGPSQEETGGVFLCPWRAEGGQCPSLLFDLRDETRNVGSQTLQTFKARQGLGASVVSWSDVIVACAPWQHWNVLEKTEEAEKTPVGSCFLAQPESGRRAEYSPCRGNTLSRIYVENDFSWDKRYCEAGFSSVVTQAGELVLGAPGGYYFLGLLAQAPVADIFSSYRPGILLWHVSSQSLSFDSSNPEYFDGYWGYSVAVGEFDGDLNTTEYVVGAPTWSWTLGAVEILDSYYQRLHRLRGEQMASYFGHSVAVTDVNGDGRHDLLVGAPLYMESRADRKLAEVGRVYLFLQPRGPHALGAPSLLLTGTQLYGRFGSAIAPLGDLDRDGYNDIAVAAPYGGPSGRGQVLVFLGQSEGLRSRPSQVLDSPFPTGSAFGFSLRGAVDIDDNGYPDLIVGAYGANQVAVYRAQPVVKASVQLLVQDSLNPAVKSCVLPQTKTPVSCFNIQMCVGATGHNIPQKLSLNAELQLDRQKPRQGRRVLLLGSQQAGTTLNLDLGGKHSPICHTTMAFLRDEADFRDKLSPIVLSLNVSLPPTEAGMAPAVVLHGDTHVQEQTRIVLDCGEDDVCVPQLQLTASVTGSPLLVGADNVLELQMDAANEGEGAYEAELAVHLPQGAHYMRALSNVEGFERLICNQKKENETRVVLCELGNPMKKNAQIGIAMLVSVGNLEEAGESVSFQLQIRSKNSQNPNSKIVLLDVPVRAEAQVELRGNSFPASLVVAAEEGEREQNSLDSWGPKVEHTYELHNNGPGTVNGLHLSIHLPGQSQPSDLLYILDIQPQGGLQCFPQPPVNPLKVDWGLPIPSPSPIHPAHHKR
Integrin alpha-IIb/beta-3, sequence (P08514 891-1039 limits assumed): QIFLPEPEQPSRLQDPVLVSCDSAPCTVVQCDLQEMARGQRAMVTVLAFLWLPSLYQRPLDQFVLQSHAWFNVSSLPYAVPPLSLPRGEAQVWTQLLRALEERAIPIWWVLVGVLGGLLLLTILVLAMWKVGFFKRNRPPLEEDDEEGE
T1 sequence (P05556 whole entry, one chain of several): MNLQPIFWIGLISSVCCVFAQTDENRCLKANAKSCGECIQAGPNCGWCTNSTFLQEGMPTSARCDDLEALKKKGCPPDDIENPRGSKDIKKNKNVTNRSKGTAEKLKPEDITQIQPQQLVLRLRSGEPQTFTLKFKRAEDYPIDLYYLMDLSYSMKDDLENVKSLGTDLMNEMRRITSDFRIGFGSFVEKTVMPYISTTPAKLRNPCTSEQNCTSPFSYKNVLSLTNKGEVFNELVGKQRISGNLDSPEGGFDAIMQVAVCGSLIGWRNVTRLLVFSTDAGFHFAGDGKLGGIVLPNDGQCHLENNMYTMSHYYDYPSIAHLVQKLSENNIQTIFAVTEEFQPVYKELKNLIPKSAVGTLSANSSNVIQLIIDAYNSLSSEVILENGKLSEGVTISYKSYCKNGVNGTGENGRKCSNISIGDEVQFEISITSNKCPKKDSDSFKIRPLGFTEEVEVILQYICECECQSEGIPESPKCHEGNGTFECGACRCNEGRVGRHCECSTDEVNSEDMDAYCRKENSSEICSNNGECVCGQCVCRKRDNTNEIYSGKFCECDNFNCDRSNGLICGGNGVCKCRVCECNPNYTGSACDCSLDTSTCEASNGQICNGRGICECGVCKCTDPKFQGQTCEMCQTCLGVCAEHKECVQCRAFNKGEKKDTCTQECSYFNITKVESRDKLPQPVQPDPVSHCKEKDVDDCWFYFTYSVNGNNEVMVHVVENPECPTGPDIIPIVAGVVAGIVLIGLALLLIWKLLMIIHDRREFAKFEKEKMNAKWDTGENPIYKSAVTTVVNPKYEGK
Intercellular adhesion molecule (ICAM-1), Integrin alpha-L/beta-2, sequence (P20701 whole entry): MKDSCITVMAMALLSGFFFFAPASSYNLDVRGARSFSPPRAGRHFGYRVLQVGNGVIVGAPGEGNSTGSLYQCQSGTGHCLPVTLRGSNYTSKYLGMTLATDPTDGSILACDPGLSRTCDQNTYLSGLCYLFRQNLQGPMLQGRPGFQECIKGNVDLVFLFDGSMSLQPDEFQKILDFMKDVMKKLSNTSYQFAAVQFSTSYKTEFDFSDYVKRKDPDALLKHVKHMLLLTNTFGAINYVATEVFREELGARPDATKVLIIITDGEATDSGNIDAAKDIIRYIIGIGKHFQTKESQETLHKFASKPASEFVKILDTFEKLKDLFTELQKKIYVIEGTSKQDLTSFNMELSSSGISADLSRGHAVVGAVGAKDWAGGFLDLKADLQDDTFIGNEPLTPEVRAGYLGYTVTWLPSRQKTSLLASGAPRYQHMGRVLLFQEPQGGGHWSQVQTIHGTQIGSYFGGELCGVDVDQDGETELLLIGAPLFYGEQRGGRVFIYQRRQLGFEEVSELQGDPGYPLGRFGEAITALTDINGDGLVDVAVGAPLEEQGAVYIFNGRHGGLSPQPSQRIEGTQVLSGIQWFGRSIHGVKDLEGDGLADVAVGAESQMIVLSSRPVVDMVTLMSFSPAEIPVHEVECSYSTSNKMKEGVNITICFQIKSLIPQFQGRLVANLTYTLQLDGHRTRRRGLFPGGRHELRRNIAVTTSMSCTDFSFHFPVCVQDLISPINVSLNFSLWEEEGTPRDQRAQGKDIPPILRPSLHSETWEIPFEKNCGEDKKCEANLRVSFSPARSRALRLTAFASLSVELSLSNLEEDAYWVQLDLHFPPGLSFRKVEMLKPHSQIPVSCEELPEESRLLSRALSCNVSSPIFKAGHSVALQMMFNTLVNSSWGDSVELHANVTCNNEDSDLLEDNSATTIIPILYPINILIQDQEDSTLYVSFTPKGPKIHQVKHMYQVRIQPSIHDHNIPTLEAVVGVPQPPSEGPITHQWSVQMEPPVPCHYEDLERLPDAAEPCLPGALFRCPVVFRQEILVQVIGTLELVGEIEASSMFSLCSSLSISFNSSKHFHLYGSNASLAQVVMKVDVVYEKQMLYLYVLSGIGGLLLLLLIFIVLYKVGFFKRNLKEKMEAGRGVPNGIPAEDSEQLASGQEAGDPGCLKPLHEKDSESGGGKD
Intercellular adhesion molecule (ICAM-1), Integrin alpha-L/beta-2, sequence (P05362 whole entry): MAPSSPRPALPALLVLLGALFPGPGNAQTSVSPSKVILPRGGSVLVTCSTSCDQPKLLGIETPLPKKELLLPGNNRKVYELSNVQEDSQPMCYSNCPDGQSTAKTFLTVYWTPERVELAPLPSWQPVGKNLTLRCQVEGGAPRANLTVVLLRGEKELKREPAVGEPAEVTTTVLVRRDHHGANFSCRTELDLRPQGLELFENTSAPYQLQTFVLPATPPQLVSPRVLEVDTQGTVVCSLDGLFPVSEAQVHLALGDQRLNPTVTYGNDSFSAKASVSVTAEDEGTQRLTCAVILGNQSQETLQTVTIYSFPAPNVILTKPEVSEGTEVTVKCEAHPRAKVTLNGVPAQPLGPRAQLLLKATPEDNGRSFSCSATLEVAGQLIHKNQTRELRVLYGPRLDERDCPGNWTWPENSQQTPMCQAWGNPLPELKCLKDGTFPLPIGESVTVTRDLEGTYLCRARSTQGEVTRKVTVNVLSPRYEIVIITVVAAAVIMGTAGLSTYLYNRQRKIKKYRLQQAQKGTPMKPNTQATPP
Intercellular adhesion molecule (ICAM-1), Integrin alpha-L/beta-2, sequence (P05107 whole entry): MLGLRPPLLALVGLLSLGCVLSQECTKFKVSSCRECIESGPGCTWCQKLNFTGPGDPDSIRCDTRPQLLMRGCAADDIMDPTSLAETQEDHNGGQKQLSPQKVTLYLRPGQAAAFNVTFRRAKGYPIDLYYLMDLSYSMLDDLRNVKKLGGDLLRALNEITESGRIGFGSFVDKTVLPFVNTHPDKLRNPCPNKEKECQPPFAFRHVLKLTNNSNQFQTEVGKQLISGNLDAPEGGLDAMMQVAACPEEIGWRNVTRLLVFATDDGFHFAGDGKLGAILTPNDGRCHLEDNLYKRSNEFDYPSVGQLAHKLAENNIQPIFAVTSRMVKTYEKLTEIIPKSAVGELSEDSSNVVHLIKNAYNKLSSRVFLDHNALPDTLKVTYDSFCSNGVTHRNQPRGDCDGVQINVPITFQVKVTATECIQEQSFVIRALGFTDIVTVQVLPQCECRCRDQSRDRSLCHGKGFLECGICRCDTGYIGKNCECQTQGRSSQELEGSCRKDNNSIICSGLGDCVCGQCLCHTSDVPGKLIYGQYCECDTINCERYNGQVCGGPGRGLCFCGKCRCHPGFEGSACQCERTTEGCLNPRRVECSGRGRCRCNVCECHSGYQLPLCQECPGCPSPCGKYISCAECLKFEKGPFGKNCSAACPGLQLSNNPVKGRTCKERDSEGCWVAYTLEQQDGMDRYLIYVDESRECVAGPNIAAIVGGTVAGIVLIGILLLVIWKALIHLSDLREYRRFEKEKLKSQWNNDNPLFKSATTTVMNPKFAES

Regarding `CC(C)C[C@H](NC(=O)[C@@H](N)Cc1ccc(O)cc1)C(=O)N[C@@H](CC(=O)O)C(=O)N[C@H](C(=O)O)C(C)C` (H-YLDV-OH), the IC50 at Integrin alpha-4/beta-1 [1] was 12600 nM; against Integrin alpha-4/beta-1 [2], 51000 nM.

`CC(C)C[C@H](NC(=O)Cc1ccccc1)C(=O)N[C@@H](CC(=O)O)C(=O)N[C@H](C(=O)O)C(C)C` (PhAc-Leu-Asp-Val-OH): the figures for the IC50 at Integrin alpha-4/beta-1 [1] and on Integrin alpha-4/beta-1 [2] were 1000 nM and 40000 nM, respectively.

Turning to `CC(C)C[C@H](NC(=O)Cc1ccc(NC(=O)OCc2ccccc2)cc1)C(=O)N[C@@H](CC(=O)O)C(=O)N[C@H](C(=O)O)C(C)C`, the 50% inhibitory concentration (IC50) stood at 30 nM on Integrin alpha-4/beta-1 [1] and 200 nM against Integrin alpha-4/beta-1 [2].

As to `CC(C)C[C@H](NC(=O)Cc1ccc(O)cc1)C(=O)N[C@@H](CC(=O)O)C(=O)N[C@H](C(=O)O)C(C)C`, the IC50 on Integrin alpha-4/beta-1 [1] is 430 nM; against Integrin alpha-4/beta-1 [2], 5000 nM.

`Cc1ccccc1NC(=O)Nc1ccc(CC(=O)N[C@@H](CCCCNC(=O)CCCCCN)C(=O)N[C@@H](CC(=O)O)C(=O)N[C@H](C(=O)N2CCC[C@H]2C(=O)O)C(C)C)cc1` ({NH(2-Me-phenyl)-CO}-[X1]K(Ahx)DVP-OH): the concentration for half-maximal inhibition (IC50) was 4 nM on Integrin alpha-4/beta-1 [1] and 20 nM against Integrin alpha-4/beta-1 [2].

For `CC(C)C[C@H](NC(=O)Cc1ccc(NC(=O)c2ccccc2)cc1)C(=O)N[C@@H](CC(=O)O)C(=O)N[C@H](C(=O)O)C(C)C`, the IC50 at Integrin alpha-4/beta-1 [1] worked out at 295 nM; at Integrin alpha-4/beta-1 [2], 3250 nM.

`Cc1ccccc1NC(=O)Nc1ccc(CC(=O)N[C@@H](CC(C)C)C(=O)N[C@@H](CC(=O)O)C(=O)N[C@H](C(=O)N2CCC[C@H]2C(N)=O)C(C)C)cc1` ({NH(2-Me-phenyl)-CO}-[X1]LDVP-NH2): the IC50 is 1 nM at Integrin alpha-4/beta-1 [1] and 8 nM on Integrin alpha-4/beta-1 [2].

For `Cc1ccccc1NC(=O)Nc1ccc(CC(=O)N[C@@H](CC(C)C)C(=O)N[C@@H](CC(=O)O)C(=O)N[C@H](C(=O)N2CCC[C@H]2C(=O)O)C(C)C)cc1` ({NH(2-Me-phenyl)-CO}-[X1]LDVP-OH), the IC50 in [3] was above 100000 nM; in assay [4], above 100000 nM; against Integrin alpha-4/beta-7, 2000 nM; in assay [5], above 100000 nM; in assay [6] it was above 100000 nM.

With `Cc1ccccc1NC(=O)Nc1ccc(CC(=O)N[C@@H](CC(C)C)C(=O)N[C@@H](CC(=O)O)C(=O)O)cc1`, the IC50 was above 100000 nM in [3]; above 100000 nM in [4]; 59000 nM at Integrin alpha-4/beta-7; 18 nM at Integrin alpha-4/beta-1 [1]; above 100000 nM in [5]; above 100000 nM in assay [6]. For the same compound, the IC50 against Integrin alpha-5/beta-1 is above 100000 nM; against Integrin alpha-4/beta-1 [2] it was 68 nM.

With `Cc1ccccc1NC(=O)Nc1ccc(CC(=O)O)cc1`, the IC50 result at Integrin alpha-4/beta-1 [7] was “No inhibition”; against Integrin alpha-4/beta-1 [8], “Not Active”.

Take `Cc1ccccc1NC(=O)Nc1ccc(CC(=O)N[C@@H](CC(C)C)C(=O)N[C@@H](CC(=O)O)C(=O)N[C@H](C(=O)N2CCC[C@H]2C(=O)N[C@@H](CO)C(=O)N[C@H](C(=O)O)[C@@H](C)O)C(C)C)cc1` ({NH(2-Me-phenyl)-CO}-[X1]LDVPST-OH): the figures for the IC50 on Integrin alpha-4/beta-1 [1] and at Integrin alpha-4/beta-1 [2] were 1 nM and 5 nM, respectively.

As for `CC[C@H](C)[C@H](N)C(=O)N[C@@H](CC(C)C)C(=O)N[C@@H](CC(=O)O)C(=O)N[C@H](C(=O)O)C(C)C` (H-ILDV-OH), the IC50 turned out to be 66000 nM on Integrin alpha-4/beta-1 [1] and 175000 nM on Integrin alpha-4/beta-1 [2].

In the case of `Cc1ccccc1NC(=O)Nc1ccc(CC(=O)N[C@@H](CC(C)C)C(=O)N[C@@H](CC(=O)O)C(=O)N[C@H](C(=O)O)C(C)C)cc1`, the IC50 in assay [9] is above 100000 nM; in [3], above 100000 nM; on Integrin alpha-4/beta-7 it was 8000 nM; at Integrin alpha-4/beta-1 [1] it was 0.6 nM; in assay [5], above 100000 nM; in assay [6] it was above 50000 nM. For the same compound, the IC50 was above 100000 nM on Integrin alpha-5/beta-1 and 6 nM against Integrin alpha-4/beta-1 [2].

In the case of `Cc1ccccc1NC(=O)Nc1ccc(CC(=O)N[C@@H](CC(C)C)C(=O)O)cc1`, the IC50 result is given as “No inhibition” at Integrin alpha-4/beta-1 [7] and “Not Active” against Integrin alpha-4/beta-1 [8].

Take `CC(C)C[C@H](NC(=O)Cc1ccc(NC(=O)Nc2ccccc2)cc1)C(=O)N[C@@H](CC(=O)O)C(=O)N[C@H](C(=O)O)C(C)C`: the IC50 is 3 nM at Integrin alpha-4/beta-1 [1] and 30 nM against Integrin alpha-4/beta-1 [2].
